From ChEMBL document CHEMBL5058577, “EUbOPEN Chemogenomics Library 2 (Multiplex)” (2022)

Tested on: HEK-293T
Experiment: Multiplex assay against HEK293T
Type: toxicity, cell-based
Settings: human
How it was run: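 Hoechst33342, BioTracker Green Microtubule Cytoskeleton Dye, MitoTracker Red and Annexin V Alexa Fluor 680 were added to live cells at seeding, and imaging on a CQ1 microscope at 37°C and 5% CO2 followed compound addition. Gating by CellPathfinder machine learning separated cells into Hoechst high-intensity objects or normal cells, then normal cells into healthy, pyknosed or fragmented nuclei, then pyknosed cells into mitotic or apoptotic. Per cents of healthy-nucleus cells are reported for the tubulin, mitochondrial-mass and membrane-permeability phenotypes.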

[1] = 12 h, 1 µM, compound concentration 1 uM, replicate 1
[2] = 12 h, 1 µM, compound concentration 1 uM, replicate 2
[3] = 12 h, 10 µM, compound concentration 10 uM, replicate 1
[4] = 12 h, 10 µM, compound concentration 10 uM, replicate 2
[5] = 24 h, 1 µM, compound concentration 1 uM, replicate 1
[6] = 24 h, 1 µM, compound concentration 1 uM, replicate 2
[7] = 24 h, 10 µM, compound concentration 10 uM, replicate 1
[8] = 24 h, 10 µM, compound concentration 10 uM, replicate 2
[9] = 48 h, 1 µM, compound concentration 1 uM, replicate 1
[10] = 48 h, 1 µM, compound concentration 1 uM, replicate 2
[11] = 48 h, 10 µM, compound concentration 10 uM, replicate 1
[12] = 48 h, 10 µM, compound concentration 10 uM, replicate 2

Compound: Cc1cccc(NC(=O)CN2CCC(c3ccccn3)CC2)c1.Cl.Cl
- Population Apoptotic (%) [1]: 34%
- Population Fragmented Nuclei (%) [1]: 7%
- Population Healthy Nuclei (%) [1]: 76%
- Population Hoechst High Intensity Objects (%) [1]: 5%
- Population Membrane Permeable-Phenotype (%) [1]: 0%
- Population Mitochondria Different-Phenotype (%) [1]: 54%
- Population Mitotic Cells (%) [1]: 65%
- Population Normal (%) [1]: 94%
- Population Pyknosed Nuclei (%) [1]: 15%
- Population Tubulin-Different-Phenotype (%) [1]: 33%
- Total Cell Count [1]: 348
- Population Apoptotic (%) [2]: 46%
- Population Fragmented Nuclei (%) [2]: 5%
- Population Healthy Nuclei (%) [2]: 82%
- Population Hoechst High Intensity Objects (%) [2]: 3%
- Population Mitotic Cells (%) [2]: 53%
- Population Normal (%) [2]: 96%
- Population Pyknosed Nuclei (%) [2]: 11%
- Population Tubulin-Different-Phenotype (%) [2]: 22%
- Total Cell Count [2]: 277
- Population Apoptotic (%) [3]: 61%
- Population Fragmented Nuclei (%) [3]: 6%
- Population Healthy Nuclei (%) [3]: 71%
- Population Hoechst High Intensity Objects (%) [3]: 9%
- Population Membrane Permeable-Phenotype (%) [3]: 0%
- Population Mitochondria Different-Phenotype (%) [3]: 63%
- Population Mitotic Cells (%) [3]: 38%
- Population Normal (%) [3]: 90%
- Population Pyknosed Nuclei (%) [3]: 21%
- Population Tubulin-Different-Phenotype (%) [3]: 50%
- Total Cell Count [3]: 291
- Population Apoptotic (%) [4]: 43%
- Population Fragmented Nuclei (%) [4]: 10%
- Population Healthy Nuclei (%) [4]: 70%
- Population Hoechst High Intensity Objects (%) [4]: 14%
- Population Mitochondria Different-Phenotype (%) [4]: 79%
- Population Mitotic Cells (%) [4]: 56%
- Population Normal (%) [4]: 85%
- Population Pyknosed Nuclei (%) [4]: 18%
- Population Tubulin-Different-Phenotype (%) [4]: 35%
- Total Cell Count [4]: 273
- Population Apoptotic (%) [5]: 32%
- Population Fragmented Nuclei (%) [5]: 8%
- Population Healthy Nuclei (%) [5]: 81%
- Population Hoechst High Intensity Objects (%) [5]: 3%
- Population Membrane Permeable-Phenotype (%) [5]: 0%
- Population Mitochondria Different-Phenotype (%) [5]: 30%
- Population Mitotic Cells (%) [5]: 67%
- Population Normal (%) [5]: 96%
- Population Pyknosed Nuclei (%) [5]: 9%
- Population Tubulin-Different-Phenotype (%) [5]: 22%
- Total Cell Count [5]: 451
- Population Apoptotic (%) [6]: 45%
- Population Fragmented Nuclei (%) [6]: 10%
- Population Healthy Nuclei (%) [6]: 79%
- Population Hoechst High Intensity Objects (%) [6]: 4%
- Population Mitochondria Different-Phenotype (%) [6]: 44%
- Population Mitotic Cells (%) [6]: 54%
- Population Normal (%) [6]: 95%
- Population Pyknosed Nuclei (%) [6]: 10%
- Population Tubulin-Different-Phenotype (%) [6]: 18%
- Total Cell Count [6]: 339
- Population Apoptotic (%) [7]: 59%
- Population Fragmented Nuclei (%) [7]: 8%
- Population Healthy Nuclei (%) [7]: 74%
- Population Hoechst High Intensity Objects (%) [7]: 7%
- Population Membrane Permeable-Phenotype (%) [7]: 0%
- Population Mitochondria Different-Phenotype (%) [7]: 60%
- Population Mitotic Cells (%) [7]: 40%
- Population Normal (%) [7]: 92%
- Population Pyknosed Nuclei (%) [7]: 17%
- Population Tubulin-Different-Phenotype (%) [7]: 38%
- Total Cell Count [7]: 350
- Population Apoptotic (%) [8]: 50%
- Population Fragmented Nuclei (%) [8]: 11%
- Population Healthy Nuclei (%) [8]: 75%
- Population Mitochondria Different-Phenotype (%) [8]: 64%
- Population Mitotic Cells (%) [8]: 50%
- Population Pyknosed Nuclei (%) [8]: 13%
- Population Tubulin-Different-Phenotype (%) [8]: 26%
- Total Cell Count [8]: 348
- Population Apoptotic (%) [9]: 30%
- Population Fragmented Nuclei (%) [9]: 13%
- Population Healthy Nuclei (%) [9]: 76%
- Population Hoechst High Intensity Objects (%) [9]: 2%
- Population Membrane Permeable-Phenotype (%) [9]: 0%
- Population Mitochondria Different-Phenotype (%) [9]: 25%
- Population Mitotic Cells (%) [9]: 69%
- Population Normal (%) [9]: 97%
- Population Pyknosed Nuclei (%) [9]: 9%
- Population Tubulin-Different-Phenotype (%) [9]: 21%
- Total Cell Count [9]: 688
- Population Apoptotic (%) [10]: 46%
- Population Fragmented Nuclei (%) [10]: 8%
- Population Healthy Nuclei (%) [10]: 83%
- Population Hoechst High Intensity Objects (%) [10]: 4%
- Population Mitochondria Different-Phenotype (%) [10]: 24%
- Population Mitotic Cells (%) [10]: 53%
- Population Normal (%) [10]: 95%
- Population Pyknosed Nuclei (%) [10]: 8%
- Population Tubulin-Different-Phenotype (%) [10]: 13%
- Total Cell Count [10]: 524
- Population Apoptotic (%) [11]: 46%
- Population Fragmented Nuclei (%) [11]: 13%
- Population Healthy Nuclei (%) [11]: 75%
- Population Hoechst High Intensity Objects (%) [11]: 4%
- Population Membrane Permeable-Phenotype (%) [11]: 0%
- Population Mitochondria Different-Phenotype (%) [11]: 45%
- Population Mitotic Cells (%) [11]: 53%
- Population Normal (%) [11]: 95%
- Population Pyknosed Nuclei (%) [11]: 10%
- Population Tubulin-Different-Phenotype (%) [11]: 26%
- Total Cell Count [11]: 515
- Population Apoptotic (%) [12]: 48%
- Population Fragmented Nuclei (%) [12]: 16%
- Population Healthy Nuclei (%) [12]: 76%
- Population Hoechst High Intensity Objects (%) [12]: 2%
- Population Mitochondria Different-Phenotype (%) [12]: 37%
- Population Mitotic Cells (%) [12]: 51%
- Population Normal (%) [12]: 97%
- Population Pyknosed Nuclei (%) [12]: 7%
- Population Tubulin-Different-Phenotype (%) [12]: 20%
- Total Cell Count [12]: 544
